# Shown are actives, neighbours in structure and some others; about 3.1% of the full set was active somewhere.
# KCNQ1 pot – potentiators or activators of KCNQ1 channel, primary screen, cell-based, thallium flux, high-throughput; B-score at 10 µM; AID 2648, 2010; CHO-K1 KCNQ1, thallium flux FluxOR fluorescence; active compounds read high; 0.35% of 310,000 active; Potassium voltage-gated channel subfamily KQT member 1 (Homo sapiens), P51787;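 active means fluorescence ratio B-score, a plate-corrected score, at least three library SD, with initial intensity B-score within 5 SD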
#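 Test system: CHO-K1 cells stably expressing KCNQ1 / Medium: assay buffer / Also added: depolarizing K+/Tl+ stimulus, K2SO4 and Tl2SO4 each 12.5 mM in 5x stock / Incubation: 90 min dye loading and 20 min compound exposure, both at room temperature / Signal: thallium influx via FluxOR fluorescence, kinetic imaging / Evaluation: B score of baseline-normalized fluorescence ratio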
# KCNK9 block – KCNK9 potassium channel inhibitors, primary screen, HEK293 cells, thallium flux; Potassium channel subfamily K member 9 (Homo sapiens), Q9NPC2; FluxOR thallium flux fluorescence; active compounds read low; B-score at 10 µM; 1.2% of 310,000 active; AID 488922, 2010;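 active means ratio B-score over 3 SD below the library mean, with starting fluorescence within 5 SD of its mean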;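 further: negative B-score means less thallium flux so channel inhibition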
# Target sequence (Q9NPC2 whole entry, looked up): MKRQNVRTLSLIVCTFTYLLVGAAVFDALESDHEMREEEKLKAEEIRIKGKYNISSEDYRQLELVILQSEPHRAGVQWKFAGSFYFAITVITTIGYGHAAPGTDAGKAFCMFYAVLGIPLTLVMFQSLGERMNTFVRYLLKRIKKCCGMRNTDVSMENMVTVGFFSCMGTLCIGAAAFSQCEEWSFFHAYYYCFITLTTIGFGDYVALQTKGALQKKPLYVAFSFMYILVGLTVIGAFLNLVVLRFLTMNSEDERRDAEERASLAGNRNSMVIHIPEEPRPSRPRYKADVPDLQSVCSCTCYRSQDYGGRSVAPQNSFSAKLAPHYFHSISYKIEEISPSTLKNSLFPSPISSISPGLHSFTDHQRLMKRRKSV
# hERG protect – hERG rescue from dofetilide block, primary screen, cell-based, CHO-hERG, FluxOR thallium flux, dofetilide IC70; activation (rescue from dofetilide block), less the hit threshold, % at 10 µM; 0.51% of 310,000 active; dofetilide IC70 present; Voltage-gated inwardly rectifying potassium channel KCNH2 (Homo sapiens), Q12809;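 active means activation above the mean of controls blocked by dofetilide plus 5 SD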;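 further: thallium influx through hERG after potassium depolarization seen as dye fluorescence rise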
# KCNQ1 block – inhibitors of human KCNQ1 channel, primary screen, cell-based, thallium flux, high-throughput; Potassium voltage-gated channel subfamily KQT member 1 (Homo sapiens), P51787; CHO-K1 KCNQ1, FluxOR thallium flux fluorescence; active compounds read high; B-score at 10 µM; 1.3% of 310,000 active;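 active means compounds whose thallium flux B-score, printed positive for inhibition, exceeds three library SD while starting fluorescence stays within three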;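 further: channel opened by potassium depolarization with thallium stimulus after 20 min compound exposure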
# KCNK3 inh – human KCNK3 channel inhibitors, primary screen, CHO cells, FluxOR thallium flux, B-score | FluxOR fluorescence; active compounds read low | B-score at 10 µM | 0.84% of 340,000 active;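 active means B-score under library mean minus 4 SD, starting fluorescence ratio at most library mean plus 5 SD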;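 further: more negative B-score means stronger inhibition of thallium flux through KCNK3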
# A number is an active result; n = inactive; x = no result shown.
SMILES,KCNQ1 pot,KCNK9 block,hERG protect,KCNQ1 block,KCNK3 inh
COc1cc(NC(=S)NNC(=O)C(C)(C)O)cc(OC)c1,n,n,8.9,n,n
N=C1/C(=C\c2coc3ccccc3c2=O)C(=O)N=C2SC(c3ccncc3)=NN12,n,n,n,16,n
N#CC1=C(SCC(=O)c2cc3ccccc3oc2=O)NC(=O)C(C#N)C12CCCC2 (configuration not stated),n,n,n,7,n
Cc1ccc(NC(=O)C2CCN(S(=O)(=O)c3ccc4c(c3)NC(=O)C(C)S4)CC2)c(Cl)c1 (configuration not stated),n,n,n,n,n
O=C(Cc1csc(-c2ccccc2)n1)NCC(=O)Nc1ccc(F)c(F)c1F,x,x,x,x,n
O=C(Nc1cccc(Cl)c1)c1cc(N=Nc2ccc([N+](=O)[O-])cc2Cl)ccc1O,n,n,n,7,n
COc1cccc(Oc2ccc(C(F)(F)F)cc2NC(=O)C2=COCCO2)c1,n,n,n,10,n
CC(C)CCNC(=O)C(c1ccc(O)cc1)N(C(=O)C1COc2ccccc2O1)c1cccc(O)c1 (configuration not stated),n,n,n,7,n
COc1cc(N)c(Cl)cc1C(=O)OCC(=O)N1CCCCCC1,x,x,x,x,n
CC(C)(C)NC(=O)C1Cc2ccccc2CN1 (configuration not stated),n,n,n,n,n
C=CCNc1nc(C(=O)OCC(=O)Nc2c(Cl)cccc2C(F)(F)F)cs1,n,n,n,n,n
Cc1ccc(/C=C/S(=O)(=O)NCCC(=O)NCc2ccc(F)cc2)cc1,x,x,x,x,n
CCCCN(C(=O)c1cc(CC)c(C)s1)c1c(N)n(CCC)c(=O)[nH]c1=O,n,n,n,n,n
CC(C)Cn1nc(NC(=O)c2cccs2)c2cc3ccccc3nc21,n,-7,n,n,n
CCN1CCCC1CNC(=O)c1ccc2c(c1)NC(=O)/C(=C\c1ccc(C)cc1)S2 (configuration not stated),n,n,n,11,n
CC1CCCCN1C(=O)COC(=O)c1ccc(=O)n(Cc2ccccc2)n1 (configuration not stated),n,n,n,n,n
O=C(CCC(=O)N1CCN(Cc2ccc(F)cc2)CC1)Nc1nnc(C(F)(F)F)s1,n,n,n,n,n
Cc1ccc(N2C(=O)N(CC(=O)Nc3ccc(F)c(F)c3)C(=O)C2C)cc1 (configuration not stated),n,n,n,n,n
Clc1ccccc1Cn1nc(-c2ccccc2)nc1-c1ccccc1,n,n,n,n,n
CC(=O)NC(=S)Nc1sc2c(c1C(N)=O)CCC(C)C2 (configuration not stated),n,n,n,n,n
CC(C)Cn1c(N)c(C(=O)COC(=O)c2nccnc2N)c(=O)n(C)c1=O,x,x,x,x,n
CC(Oc1ccc(Br)cc1Br)C(=O)Nc1cccnc1 (configuration not stated),n,n,12.0,n,n
CC1=NN(c2nc(-c3ccc(C)cc3)cs2)C(=O)C1N=Nc1ccccc1O (configuration not stated),n,n,n,6,n
CCCn1c(SCN2C(=O)c3ccccc3C2=O)nc2cc(Cl)ccc2c1=O,31,n,11,n,n
CC(C)Cn1c(SCC(=O)N2CCCc3ccccc32)nc2ccccc2c1=O,n,n,n,6,x
SMILES,KCNQ1 pot,KCNK9 block,hERG protect,KCNQ1 block,KCNK3 inh
CN(CCC#N)C(=S)Nc1ccc(S(=O)(=O)N2CCOCC2)cc1,n,n,n,n,n
CCC(=O)Nc1cc(OC)cc(OC)c1,n,n,n,n,n
CCCC/C(=N\NC(=O)c1ccc(Br)o1)c1ccccc1,n,n,n,n,n
Cc1nn(CC(=O)NC(=O)c2ccccc2)c(C)c1[N+](=O)[O-],x,x,x,x,n
CCOc1ccc(N(CC(=O)Nc2ccc(C)c(C)c2)S(C)(=O)=O)cc1,n,n,n,n,n
O=[N+]([O-])c1ccccc1-c1ccc(C(=S)N2CCCC2)o1,n,n,n,n,n
N#CC1=C(N)SC(N)=C(C#N)C1c1cccc(Oc2ccccc2)c1,n,n,n,8,n
CC[C@@H](C(=O)[C@@H](C)[C@@H](O)[C@H](C)CCc1ccc(C)c(O)c1C(=O)O)[C@H]1O[C@](CC)([C@H]2CC[C@](O)(CC)[C@H](C)O2)C[C@@H]1C,76,n,65,n,n
O=C(CCCCCCCC(=O)c1ccccc1)c1ccccc1,n,n,n,7,n
O=C(NCc1ccc(F)cc1)C(c1ccco1)N(C(=O)c1csnn1)C1CC1 (configuration not stated),n,n,n,n,n
CC(=O)Nc1ccc(Nc2nc(-c3cc4ccccc4oc3=O)cs2)cc1,n,n,n,n,n
Cc1ccc(OCCCCNC2CCCC(C)C2C)c(C)c1 (configuration not stated),n,n,n,6,n
O=C(O)c1ccc(CN2C(=O)c3cccc4c([N+](=O)[O-])ccc(c34)C2=O)cc1,n,n,n,10,n
CCOC(=O)c1cc(C(C)(C)C)oc1CN,n,n,n,n,n
Cc1ccc(/C=N\NC(=O)c2ccc(Cn3cc(Br)c([N+](=O)[O-])n3)o2)o1,n,n,n,n,n
CC1CC(=O)Nc2ccccc2N1C(=O)CSc1nnnn1C(C)C (configuration not stated),x,x,x,x,n
O=C(O)c1cncc(C#CCC2CCCCC2)c1,n,n,n,n,n
CCOC(=O)Cn1c(=NC(=O)CSC(C)=O)sc2cc(OC)ccc21,n,-8.1,n,n,n
N#Cc1c(NC(=O)COC(=O)C2CC3C=CC2C3)oc(-c2ccccc2)c1-c1ccccc1 (configuration not stated),n,n,n,10,n
O=C(COC(=O)/C=C/c1ccc([N+](=O)[O-])cc1)NNC(=O)c1ccccc1,x,x,x,x,n
CCC(=O)OCCNc1cc(Sc2nc3ccccc3s2)c2nonc2c1[N+](=O)[O-],n,n,n,6,n
O=C(CN1CCN(S(=O)(=O)N2CCOCC2)CC1)Nc1ccc(Cl)c(Cl)c1,n,n,n,n,n
CC(=O)N1CCN(S(=O)(=O)c2cccc(C(=O)N(Cc3ccccc3)c3cccc(C)c3)c2)CC1,n,n,n,n,n
CCc1ccc(Nc2n[n+](-c3ccccc3)c(/C=C/c3ccccc3)s2)cc1,n,n,n,12,x
O=C(NCc1ccc(F)cc1)c1cc2sccc2n1Cc1ccc(F)cc1,n,-10,n,n,x
c1csc(CCNc2ncnc3sc4c(c23)CCC4)c1,n,n,n,n,-8.74
Cc1[nH]c2ccccc2c1SCC(=O)N1CCCc2ccccc21,n,n,n,6,n
CCn1c(Cn2nnc(-c3ccccc3)n2)nnc1SCC(=O)Nc1ccc(C(C)=O)cc1,n,n,4.6,n,n
Cc1cccn2c(NCc3ccc4c(c3)OCO4)c(-c3ccc(O)cc3)nc12,n,n,n,n,n
